Measured values from ChEMBL document CHEMBL5058577, “EUbOPEN Chemogenomics Library 2 (Multiplex)” (2022).

Test system: HEK-293T
Test: Multiplex assay against HEK293T
Type: toxicity, cell-based
Conditions: human
Procedure, shortened: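 Cells stained live at seeding with Hoechst33342, BioTracker Green Microtubule Cytoskeleton Dye, MitoTracker Red and Annexin V Alexa Fluor 680 were imaged on a CQ1 microscope at 37°C and 5% CO2 after compound addition. Their classification by CellPathfinder machine-learning gating ran from Hoechst high-intensity objects versus normal cells, to healthy, pyknosed or fragmented nuclei among normal cells, to mitotic or apoptotic among pyknosed cells. Tubulin, mitochondrial-mass and membrane-permeability phenotypes are per cents of healthy-nucleus cells.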

[1] = 12 h, 1 µM, compound concentration 1 uM, replicate 1
[2] = 12 h, 1 µM, compound concentration 1 uM, replicate 2
[3] = 12 h, 10 µM, compound concentration 10 uM, replicate 1
[4] = 12 h, 10 µM, compound concentration 10 uM, replicate 2
[5] = 24 h, 1 µM, compound concentration 1 uM, replicate 1
[6] = 24 h, 1 µM, compound concentration 1 uM, replicate 2
[7] = 24 h, 10 µM, compound concentration 10 uM, replicate 1
[8] = 24 h, 10 µM, compound concentration 10 uM, replicate 2
[9] = 48 h, 1 µM, compound concentration 1 uM, replicate 1
[10] = 48 h, 1 µM, compound concentration 1 uM, replicate 2
[11] = 48 h, 10 µM, compound concentration 10 uM, replicate 1
[12] = 48 h, 10 µM, compound concentration 10 uM, replicate 2

Which “Population Apoptotic (%)” value [1] does the source give for `CCCCC(=O)N(Cc1ccc(-c2ccccc2-c2nnn[nH]2)cc1)[C@H](C(=O)O)C(C)C` here?
Its value is 44%.

And the “Population Fragmented Nuclei (%)” value [1]?
The value was 7%.

What about the “Population Healthy Nuclei (%)” value [1] of the same compound?
The value was 80%.

What about the “Population Hoechst High Intensity Objects (%)” value [1] of the same compound?
The value was 9%.

And the “Population Membrane Permeable-Phenotype (%)” value [1]?
The value was 0%.

What about the “Population Mitochondria Different-Phenotype (%)” value [1] of the same compound?
The value was 36%.

And the “Population Mitotic Cells (%)” value [1]?
The value was 55%.

And the “Population Normal (%)” value [1]?
The value was 90%.

And the “Population Pyknosed Nuclei (%)” value [1]?
The value was 12%.

What about the “Population Tubulin-Different-Phenotype (%)” value [1] of the same compound?
The value was 16%.

And the “Total Cell Count” value [1]?
The value was 469.

And the “Population Apoptotic (%)” value [2]?
Its value is 40%.

What about the “Population Fragmented Nuclei (%)” value [2] of the same compound?
Its value is 6%.

And the “Population Healthy Nuclei (%)” value [2]?
The value was 74%.

And the “Population Hoechst High Intensity Objects (%)” value [2]?
Its value is 11%.

And the “Population Mitochondria Different-Phenotype (%)” value [2]?
The value was 49%.

And the “Population Mitotic Cells (%)” value [2]?
The value was 59%.

And the “Population Normal (%)” value [2]?
Its value is 88%.

What about the “Population Pyknosed Nuclei (%)” value [2] of the same compound?
Its value is 18%.

And the “Population Tubulin-Different-Phenotype (%)” value [2]?
The value was 21%.

What about the “Total Cell Count” value [2] of the same compound?
The value was 290.

What about the “Population Apoptotic (%)” value [3] of the same compound?
Its value is 21%.

What about the “Population Fragmented Nuclei (%)” value [3] of the same compound?
The value was 7%.

What about the “Population Healthy Nuclei (%)” value [3] of the same compound?
The value was 83%.

And the “Population Hoechst High Intensity Objects (%)” value [3]?
Its value is 5%.

What about the “Population Membrane Permeable-Phenotype (%)” value [3] of the same compound?
Its value is 0%.

What about the “Population Mitochondria Different-Phenotype (%)” value [3] of the same compound?
Its value is 30%.

What about the “Population Mitotic Cells (%)” value [3] of the same compound?
The value was 78%.

And the “Population Normal (%)” value [3]?
Its value is 94%.

And the “Population Pyknosed Nuclei (%)” value [3]?
Its value is 8%.

What about the “Population Tubulin-Different-Phenotype (%)” value [3] of the same compound?
Its value is 19%.

What about the “Total Cell Count” value [3] of the same compound?
The value was 507.

What about the “Population Apoptotic (%)” value [4] of the same compound?
The value was 51%.

And the “Population Fragmented Nuclei (%)” value [4]?
The value was 5%.

And the “Population Healthy Nuclei (%)” value [4]?
Its value is 81%.

And the “Population Hoechst High Intensity Objects (%)” value [4]?
The value was 10%.

What about the “Population Mitochondria Different-Phenotype (%)” value [4] of the same compound?
Its value is 63%.

And the “Population Mitotic Cells (%)” value [4]?
Its value is 48%.

What about the “Population Normal (%)” value [4] of the same compound?
Its value is 89%.

And the “Population Pyknosed Nuclei (%)” value [4]?
The value was 13%.

And the “Total Cell Count” value [4]?
The value was 310.

What about the “Population Apoptotic (%)” value [5] of the same compound?
The value was 30%.

And the “Population Fragmented Nuclei (%)” value [5]?
Its value is 11%.

And the “Population Healthy Nuclei (%)” value [5]?
Its value is 78%.

And the “Population Hoechst High Intensity Objects (%)” value [5]?
Its value is 5%.

What about the “Population Membrane Permeable-Phenotype (%)” value [5] of the same compound?
Its value is 0%.

What about the “Population Mitochondria Different-Phenotype (%)” value [5] of the same compound?
Its value is 21%.

What about the “Population Mitotic Cells (%)” value [5] of the same compound?
Its value is 70%.

And the “Population Normal (%)” value [5]?
The value was 94%.

And the “Population Pyknosed Nuclei (%)” value [5]?
Its value is 10%.

And the “Population Tubulin-Different-Phenotype (%)” value [5]?
The value was 12%.

And the “Total Cell Count” value [5]?
Its value is 630.

And the “Population Apoptotic (%)” value [6]?
The value was 32%.

And the “Population Fragmented Nuclei (%)” value [6]?
Its value is 9%.

And the “Population Healthy Nuclei (%)” value [6]?
Its value is 82%.

And the “Population Hoechst High Intensity Objects (%)” value [6]?
The value was 6%.

And the “Population Mitochondria Different-Phenotype (%)” value [6]?
The value was 26%.

What about the “Population Mitotic Cells (%)” value [6] of the same compound?
Its value is 67%.

And the “Population Normal (%)” value [6]?
Its value is 93%.

And the “Population Pyknosed Nuclei (%)” value [6]?
Its value is 8%.

And the “Total Cell Count” value [6]?
The value was 429.

And the “Population Apoptotic (%)” value [7]?
The value was 20%.

What about the “Population Fragmented Nuclei (%)” value [7] of the same compound?
Its value is 9%.

What about the “Population Healthy Nuclei (%)” value [7] of the same compound?
Its value is 82%.

And the “Population Hoechst High Intensity Objects (%)” value [7]?
The value was 5%.

What about the “Population Membrane Permeable-Phenotype (%)” value [7] of the same compound?
Its value is 0%.

And the “Population Mitochondria Different-Phenotype (%)” value [7]?
The value was 19%.

What about the “Population Mitotic Cells (%)” value [7] of the same compound?
Its value is 79%.

And the “Population Normal (%)” value [7]?
The value was 94%.

And the “Population Pyknosed Nuclei (%)” value [7]?
The value was 7%.

What about the “Population Tubulin-Different-Phenotype (%)” value [7] of the same compound?
The value was 11%.

And the “Total Cell Count” value [7]?
The value was 663.

What about the “Population Apoptotic (%)” value [8] of the same compound?
The value was 35%.

And the “Population Hoechst High Intensity Objects (%)” value [8]?
Its value is 7%.

And the “Population Mitochondria Different-Phenotype (%)” value [8]?
The value was 30%.

And the “Population Mitotic Cells (%)” value [8]?
The value was 64%.

And the “Population Normal (%)” value [8]?
The value was 92%.

And the “Population Tubulin-Different-Phenotype (%)” value [8]?
Its value is 13%.

And the “Total Cell Count” value [8]?
The value was 420.

And the “Population Apoptotic (%)” value [9]?
Its value is 18%.

What about the “Population Fragmented Nuclei (%)” value [9] of the same compound?
Its value is 13%.

What about the “Population Healthy Nuclei (%)” value [9] of the same compound?
The value was 80%.

And the “Population Hoechst High Intensity Objects (%)” value [9]?
The value was 2%.

And the “Population Membrane Permeable-Phenotype (%)” value [9]?
Its value is 1%.

What about the “Population Mitochondria Different-Phenotype (%)” value [9] of the same compound?
Its value is 12%.

And the “Population Mitotic Cells (%)” value [9]?
Its value is 81%.

What about the “Population Normal (%)” value [9] of the same compound?
Its value is 97%.

And the “Population Pyknosed Nuclei (%)” value [9]?
Its value is 5%.

And the “Population Tubulin-Different-Phenotype (%)” value [9]?
Its value is 7%.

What about the “Total Cell Count” value [9] of the same compound?
Its value is 1024.

What about the “Population Apoptotic (%)” value [10] of the same compound?
Its value is 19%.

And the “Population Fragmented Nuclei (%)” value [10]?
The value was 14%.

What about the “Population Healthy Nuclei (%)” value [10] of the same compound?
The value was 79%.

And the “Population Hoechst High Intensity Objects (%)” value [10]?
The value was 3%.

What about the “Population Membrane Permeable-Phenotype (%)” value [10] of the same compound?
Its value is 0%.

And the “Population Mitochondria Different-Phenotype (%)” value [10]?
Its value is 16%.

What about the “Population Mitotic Cells (%)” value [10] of the same compound?
Its value is 80%.

What about the “Population Normal (%)” value [10] of the same compound?
Its value is 96%.

And the “Population Pyknosed Nuclei (%)” value [10]?
The value was 6%.

And the “Population Tubulin-Different-Phenotype (%)” value [10]?
Its value is 9%.

What about the “Total Cell Count” value [10] of the same compound?
The value was 653.

What about the “Population Apoptotic (%)” value [11] of the same compound?
Its value is 14%.

And the “Population Fragmented Nuclei (%)” value [11]?
Its value is 14%.

And the “Population Healthy Nuclei (%)” value [11]?
The value was 81%.

And the “Population Hoechst High Intensity Objects (%)” value [11]?
Its value is 1%.

What about the “Population Membrane Permeable-Phenotype (%)” value [11] of the same compound?
The value was 2%.

What about the “Population Mitochondria Different-Phenotype (%)” value [11] of the same compound?
Its value is 8%.

And the “Population Mitotic Cells (%)” value [11]?
The value was 85%.

And the “Population Normal (%)” value [11]?
Its value is 98%.

And the “Population Pyknosed Nuclei (%)” value [11]?
Its value is 3%.

What about the “Population Tubulin-Different-Phenotype (%)” value [11] of the same compound?
The value was 8%.

What about the “Total Cell Count” value [11] of the same compound?
Its value is 1205.

And the “Population Apoptotic (%)” value [12]?
Its value is 15%.

And the “Population Healthy Nuclei (%)” value [12]?
The value was 78%.

What about the “Population Hoechst High Intensity Objects (%)” value [12] of the same compound?
Its value is 2%.

And the “Population Membrane Permeable-Phenotype (%)” value [12]?
The value was 0%.

What about the “Population Mitochondria Different-Phenotype (%)” value [12] of the same compound?
The value was 17%.

And the “Population Mitotic Cells (%)” value [12]?
The value was 84%.

What about the “Population Normal (%)” value [12] of the same compound?
The value was 97%.

And the “Population Pyknosed Nuclei (%)” value [12]?
The value was 7%.

What about the “Total Cell Count” value [12] of the same compound?
Its value is 623.
